Results: ChEMBL document CHEMBL4673191, “A scaffold hopping strategy to generate new aryl-2-amino pyrimidine MRSA biofilm inhibitors” (RSC Med Chem, 2021)
pIC50: −log10 of the molar value. The source made the active and inactive calls. No cut-off for these calls is given here.

System: Klebsiella pneumoniae
Test: Antibacterial activity against Klebsiella pneumoniae B9 assessed as reduction in bacterial growth incubated for 16 hrs by broth microdilution assay
Type: functional
Conditions: not given
How it was run: (§1)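 Bacteria grown 4–6 h in CAMHB, subcultured to 5 x 10⁵ CFU/mL in fresh CAMHB. Compound added from 100 mM DMSO stock, then 2-fold serial dilution in microtiter plate; untreated and media-only wells as controls. Stationary incubation at 37 °C for 16 h, then OD₆₀₀ read. MIC taken as lowest concentration giving 90% growth inhibition vs untreated. Duplicate, repeated at least twice.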

Compound	MIC [µM]
Cl.Nc1nccc(-c2cccc(NC(=O)c3cc(Cl)cc(Cl)c3)c2)n1	≥ 200
Cl.Nc1nccc(-c2ccccc2NC(=O)c2cc(Cl)cc(Cl)c2)n1	≥ 200
Cl.Nc1nccc(-c2ccccc2NC(=O)c2cc(Br)cc(Br)c2)n1	≥ 200
Cl.Nc1nccc(-c2ccc(NC(=O)c3cc(Cl)cc(Cl)c3)cc2)n1	≥ 200
Cl.Nc1ncc(-c2cccc(NC(=O)c3cc(F)cc(F)c3)c2)cn1	≥ 200

System: Staphylococcus aureus
Test: Antibacterial activity against methicillin-resistant Staphylococcus aureus ATCC 43300 assessed as inhibition of planktonic bacterial growth at IC50 incubated for 24 hrs by colony counter analysis
Type: functional
Conditions: not given
How it was run: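 MRSA 43300 grown overnight in TSB with 2.0% glucose (TSBG), inoculated into fresh TSBG at OD600 0.01, compound added to 3 mL tube cultures; untreated control. Shaken at 37 °C; samples at 2, 4, 6, 8, 24 h serially diluted in TSBG, plated on nutrient agar, incubated overnight at 37 °C, colonies counted. Duplicates, at least two separate repeats.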

Compound	Activity
Cl.Nc1nccc(-c2cccc(NC(=O)c3cc(Cl)cc(Cl)c3)c2)n1	inactive

System: not listed separately
Test: Hemolytic activity against sheep blood assessed as blood cell lysis at 200 uM incubated for 1 hr by UV-visible spectrophotometry
Type: ADME, tissue-based, Ovis aries
Conditions: sheep blood cells, read-out: Activity
How it was run: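 Defibrinated sheep blood centrifuged, washed and resuspended in PBS three times, then diluted 10-fold. Compound added from DMSO stock; 1% Triton X as 100% lysis and PBS as zero lysis. Shaken at 200 rpm, 37 °C, 1 h, then centrifuged. Supernatant diluted 40-fold in water and absorbance read at 540 nm.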

Compound	hemolysis at 1 h, 200 µM [%]
Cl.Nc1nccc(-c2cccc(NC(=O)c3cc(Cl)cc(Cl)c3)c2)n1	5

System: Acinetobacter baumannii
Test: Antibacterial activity against Acinetobacter baumannii ATCC 4106 assessed as reduction in bacterial growth incubated for 16 hrs by broth microdilution assay
Type: functional
Conditions: not given
How it was run: as §1

Compound	MIC [µM]
Cl.Nc1nccc(-c2cccc(NC(=O)c3cc(Cl)cc(Cl)c3)c2)n1	≥ 200
Cl.Nc1nccc(-c2ccccc2NC(=O)c2cc(Cl)cc(Cl)c2)n1	≥ 200
Cl.Nc1nccc(-c2ccccc2NC(=O)c2cc(Br)cc(Br)c2)n1	≥ 200
Cl.Nc1nccc(-c2ccc(NC(=O)c3cc(Cl)cc(Cl)c3)cc2)n1	≥ 200
Cl.Nc1ncc(-c2cccc(NC(=O)c3cc(F)cc(F)c3)c2)cn1	≥ 200

System: Staphylococcus aureus
Test: Inhibition of biofilm formation in methicillin-resistant Staphylococcus aureus ATCC 33591 incubated for 24 hrs by crystal violet staining based assay
Type: functional, organism-based
Conditions: ATCC 33591, 24 h
How it was run: (§2)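 Overnight culture subcultured to OD600 0.01 in TSB with 2.0% (w/v) glucose; compound diluted in this medium, 100 µL per well of PVC plates, static incubation 24 h at 37 °C. Wells washed with water, stained with 0.1% crystal violet 30 min at ambient temperature, stain solubilized in ethanol, OD540 read minus no-biofilm background. Duplicates, at least two separate repeats.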

Compound	pIC50
Cl.Nc1nccc(-c2cccc(NC(=O)c3cc(Cl)cc(Cl)c3)c2)n1	4.58

System: Acinetobacter baumannii
Test: Potentiation of colistin-induced antibacterial activty against Acinetobacter baumannii ATCC 4106 assessed as colistin MIC at 60 uM incubated for 16 hrs by broth microdilution assay (reference value: 1024 microg/ml)
Type: functional
Conditions: not given
How it was run: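 Cultures grown 4–6 h in CAMHB, diluted to 5 x 10⁵ CFU/mL. Compound added to aliquots from 100 mM DMSO stock; one aliquot left undosed for colistin MIC alone. Colistin serially diluted 2-fold in the compound-dosed suspension; compound-alone wells kept. Stationary, 37 °C, 16 h, then OD₆₀₀. Colistin MIC = lowest concentration giving 90% growth inhibition vs untreated. Duplicate, at least twice.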

Compound	MIC [µg/mL]
Cl.Nc1nccc(-c2cccc(NC(=O)c3cc(Cl)cc(Cl)c3)c2)n1	> 64
Cl.Nc1nccc(-c2ccccc2NC(=O)c2cc(Cl)cc(Cl)c2)n1	> 64
Cl.Nc1nccc(-c2ccccc2NC(=O)c2cc(Br)cc(Br)c2)n1	> 64
Cl.Nc1nccc(-c2ccc(NC(=O)c3cc(Cl)cc(Cl)c3)cc2)n1	> 64
Cl.Nc1ncc(-c2cccc(NC(=O)c3cc(F)cc(F)c3)c2)cn1	> 64

System: Staphylococcus aureus
Test: Inhibition of biofilm formation in methicillin-resistant Staphylococcus aureus ATCC 43300 incubated for 24 hrs by crystal violet staining based assay
Type: functional, organism-based
Conditions: ATCC 43300, 24 h
How it was run: as §2

Compound	pIC50
Cl.Nc1nccc(-c2cccc(NC(=O)c3cc(Cl)cc(Cl)c3)c2)n1	4.58
Cl.Nc1nccc(-c2ccccc2NC(=O)c2cc(Cl)cc(Cl)c2)n1	< 4.30
Cl.Nc1nccc(-c2ccccc2NC(=O)c2cc(Br)cc(Br)c2)n1	< 3.70
Cl.Nc1nccc(-c2ccc(NC(=O)c3cc(Cl)cc(Cl)c3)cc2)n1	4.39
Cl.Nc1ncc(-c2cccc(NC(=O)c3cc(F)cc(F)c3)c2)cn1	< 3.70

System: Staphylococcus aureus
Test: Inhibition of biofilm formation in methicillin-resistant Staphylococcus aureus ATCC 6538 incubated for 24 hrs by crystal violet staining based assay
Type: functional, organism-based
Conditions: ATCC 6538, 24 h
How it was run: as §2

Compound	pIC50
Cl.Nc1nccc(-c2cccc(NC(=O)c3cc(Cl)cc(Cl)c3)c2)n1	4.60

System: Staphylococcus aureus
Test: Inhibition of biofilm formation in methicillin-resistant Staphylococcus aureus ATCC 43300 at 200 uM incubated for 24 hrs by crystal violet staining based assay relative to control
Type: functional
Conditions: not given
How it was run: as §2

Compound	inhibition at 200 µM [%]
Cl.Nc1nccc(-c2cccc(NC(=O)c3cc(Cl)cc(Cl)c3)c2)n1	> 50
Cl.Nc1nccc(-c2ccccc2NC(=O)c2cc(Cl)cc(Cl)c2)n1	> 50
Cl.Nc1nccc(-c2ccccc2NC(=O)c2cc(Br)cc(Br)c2)n1	> 50
Cl.Nc1nccc(-c2ccc(NC(=O)c3cc(Cl)cc(Cl)c3)cc2)n1	> 50
Cl.Nc1ncc(-c2cccc(NC(=O)c3cc(F)cc(F)c3)c2)cn1	> 50

System: Staphylococcus aureus
Test: Inhibition of biofilm formation in methicillin-resistant Staphylococcus aureus BAA-44 incubated for 24 hrs by crystal violet staining based assay
Type: functional, organism-based
Conditions: BAA-44, 24 h
How it was run: as §2

Compound	pIC50
Cl.Nc1nccc(-c2cccc(NC(=O)c3cc(Cl)cc(Cl)c3)c2)n1	4.53

System: Staphylococcus aureus
Test: Antibiofilm activity against preformed methicillin-resistant Staphylococcus aureus ATCC 43300 assessed as dispersion of biofilm at 100 uM incubated for 24 hrs by crystal violet staining based assay
Type: functional, organism-based
Conditions: not given
How it was run: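 Overnight culture in TSB + 2.0% glucose subcultured to OD600 0.01 in TSBG; 100 µL per well of PVC plates, static 37 °C for 24 h to form biofilm. After washing, compound in medium added for a further 24 h at 37 °C; medium-only control. Washed, 0.1% crystal violet 30 min, ethanol-solubilized, OD540 with no-biofilm background subtracted. Duplicates, ≥2 repeats.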

Compound	Activity
Cl.Nc1nccc(-c2cccc(NC(=O)c3cc(Cl)cc(Cl)c3)c2)n1	inactive
Cl.Nc1nccc(-c2ccccc2NC(=O)c2cc(Cl)cc(Cl)c2)n1	inactive
Cl.Nc1nccc(-c2ccccc2NC(=O)c2cc(Br)cc(Br)c2)n1	inactive
Cl.Nc1nccc(-c2ccc(NC(=O)c3cc(Cl)cc(Cl)c3)cc2)n1	inactive
Cl.Nc1ncc(-c2cccc(NC(=O)c3cc(F)cc(F)c3)c2)cn1	inactive
